Data from ChEMBL document CHEMBL2057113, “Modern phenotypic drug discovery is a viable, neoclassic pharma strategy” (J Med Chem, 2012).
Counter-ions that a name gives are not always drawn. Calls of active or inactive are those of the source. The rule behind the calls is not given here.

Columns and labels:
[1] = Toxicity in endothelial precursor cells co-cultured with stromal precursor ADSC cells by total nuclei count detection based phenotypic drug discovery based assay
Procedure, shortened: (§1)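 384-well coculture of endothelial colony-forming cells (ECFC) with adipose-derived stromal cells (ADSC) at 37 °C, 5% CO2. Screening at 2 μM single point on CD31-positive cord area; actives retested in 10-point dose response, with CD31 cord area as cord formation read-out and total nuclei count as cytotoxicity read-out.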

[2] = Inhibition of endothelial cord area formation in endothelial precursor cells by CD31 cord area detection based phenotypic drug discovery based assay; format: functional; procedure, shortened: as §1
[3] = Inhibition of cell migration in endothelial precursor cells by Oris cell migration kit based phenotypic drug discovery based assay; format: functional
HEK293 = experiment: Inhibition of ACC expressed in HEK293 cells assessed as effect on incorporation of [14C]acetate into triacylglycerol; format: cell-based; conditions: Homo sapiens
Procedure, shortened: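 HEK293 cells moved from growth medium (DMEM, 10% FBS) into Opti-MEM containing compound in 0.2% DMSO for 1 h, then labeled with 30 μM [14C]acetate for 4 h. Cells washed, dissolved in Triton X-100 (0.175%) with basic ethanol/isopropanol at room temperature; labeled triacylglycerol extracted into heptane and counted by liquid scintillation.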

[4] = Toxicity in human HeLa cells assessed as cell cycle arrest at G2M phase by flow cytometry based phenotypic drug discovery based assay
[5] = target: Gamma-secretase (Homo sapiens) (UniProt Q96BI3+Q9NZ42+Q8WW43+P49768+Q92542+P49810); experiment: Inhibition of human gamma secretase-expressed in HEK293 co-expressing human Notch-1 cells assessed as effect on enzyme-mediated Notch-1 processing up to 5 uM; format: cell-based
Procedure, shortened: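 HEK293 cells expressing a human Notch-1 construct lacking the extracellular ligand-binding domain (analogous to constitutively active mouse NotchΔE); γ-secretase cleavage detected with a mouse monoclonal antibody to the γ-secretase neoepitope of human Notch-1; tested up to 5 μM.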

Beta-secretase 1 = Beta-secretase 1 (Homo sapiens, UniProt P56817); experiment: Inhibition of human BACE1 using BACE1-IgG construct by labeled substrate hydrolysis detection assay
Sequence of Beta-secretase 1 (P56817 whole entry, the tested form may be a part): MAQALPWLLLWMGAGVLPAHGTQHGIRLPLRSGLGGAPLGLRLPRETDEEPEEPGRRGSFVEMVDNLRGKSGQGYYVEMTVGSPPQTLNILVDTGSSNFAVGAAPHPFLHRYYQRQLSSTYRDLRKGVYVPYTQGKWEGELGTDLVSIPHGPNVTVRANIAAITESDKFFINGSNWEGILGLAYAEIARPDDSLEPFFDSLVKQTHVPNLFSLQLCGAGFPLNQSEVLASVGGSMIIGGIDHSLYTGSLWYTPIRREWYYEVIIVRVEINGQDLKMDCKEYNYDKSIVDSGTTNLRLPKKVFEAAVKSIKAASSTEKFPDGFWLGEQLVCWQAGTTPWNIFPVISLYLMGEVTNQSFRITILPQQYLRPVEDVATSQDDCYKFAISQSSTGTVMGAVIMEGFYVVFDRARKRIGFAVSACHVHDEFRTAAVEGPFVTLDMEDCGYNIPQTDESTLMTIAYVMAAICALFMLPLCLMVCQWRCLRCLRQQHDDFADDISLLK
Procedure, shortened: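 Soluble human BACE activity: purified BACE-IgG ectodomain construct hydrolyzing a labeled peptide substrate.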

Gamma-secretase = experiment: Inhibition of human gamma secretase expressed in HEK293 cells coexpressing human APP by soluble beta-APP detection based ELISA; format: cell-based
Procedure, shortened: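 HEK293 cells expressing recombinant human APP; soluble APPsβ production measured by ELISA with a mouse monoclonal antibody to the β-secretase neoepitope of hAPP.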

U-87 MG [6] = experiment: In-vivo inhibition of angiogenesis in human U87MG cells xenografted in athymic nude Harlan mouse at 10 mg/kg oral gavage dosed twice daily for 3 days measured 3 days post dose by fluorescence microscopy; format: functional, organism-based; parameters: dose 10 mg/kg; conditions: U-87MG ATCC
Procedure, shortened: (§2)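 U87MG glioblastoma cells mixed 1:1 with Matrigel, 5.0 × 10^6 cells injected subcutaneously into right rear flank of female athymic nude mice; grown to mean 250 mm3, randomized by tumor volume and body weight (10/group). Dosing twice daily for 3 days: sc in 100% peanut oil, or oral gavage in 10% acacia. Tumors excised, zinc-Tris fixed, paraffin sectioned at 4 μm.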

U-87 MG [7] = experiment: In-vivo inhibition of angiogenesis in human U87MG cells xenografted in athymic nude Harlan mouse at 30 mg/kg, sc dosed twice daily for 3 days measured 3 days post dose by fluorescence microscopy; format: functional, organism-based; parameters: dose 30 mg/kg; conditions: U-87MG ATCC; procedure, shortened: as §2

Compound | EC50 [2] | IC50 [3] | inhibition [5] | IC50 [2] | IC50 (Beta-secretase 1) | IC50 (Gamma-secretase) | EC50 [1] | inhibition (HEK293) | EC50 [4] | IC50 [1] | inhibition (U-87 MG [6]) | inhibition (U-87 MG [7])
CCNC(=O)Nc1sc2ccccc2c1C(=O)N1CCC2(CC1)CC(=O)c1cc(-c3nccs3)ccc1O2 | 0.041 µM | 13 µM | – | – | – | – | > 10 µM | Active | > 10 µM | – | – | –
Cc1ccc(OCC(=O)N[C@@H]2c3cc(NC(=O)COc4ccc(C#N)cc4C)ccc3C[C@H]2O)cc1 | – | – | inactive | 2.5 µM | 13.6 µM | > 5 µM | – | – | – | > 10 µM | – | –
CCN(CC)CCNC(=O)c1c(C)[nH]c(/C=C2\C(=O)Nc3ccc(F)cc32)c1C [SUNITINIB] | – | 13.6 µM | – | 0.0096 µM | – | – | > 10 µM | – | > 10 µM | – | Active | –
Cc1ccc(OCC(=O)N[C@H]2c3cc(NC(=O)[C@@H](C)Oc4ccc(C#N)cc4C)ccc3C[C@@H]2O)cc1 (mixture of isomers) | 0.021 µM | > 40 µM | inactive | – | – | – | > 10 µM | – | > 10 µM | – | – | Active

The remaining compounds from weak to strong by IC50 [2], led by results:

EC50 [2] | IC50 [3] | inhibition [5] | IC50 [2] | IC50 (Beta-secretase 1) | IC50 (Gamma-secretase) | Compound | EC50 [1] | inhibition (HEK293) | EC50 [4] | IC50 [1] | inhibition (U-87 MG [6]) | inhibition (U-87 MG [7])
– | – | inactive | 9.1 µM | 45.6 µM | > 5 µM | Cc1ccc(OCC(=O)N[C@@H]2c3cc(NC(=O)COc4ccc(C#N)cc4C)ccc3C[C@@H]2O)cc1 | – | – | – | > 10 µM | – | –
– | – | inactive | 1.45 µM | 4 µM | > 5 µM | Cc1ccc(OCC(=O)N[C@H]2c3cc(NC(=O)COc4ccc(C#N)cc4C)ccc3C[C@H]2O)cc1 | – | – | – | > 10 µM | – | –
– | – | inactive | 0.022 µM | 0.142 µM | > 5 µM | Cc1ccc(OCC(=O)N[C@H]2c3cc(NC(=O)COc4ccc(C#N)cc4C)ccc3C[C@@H]2O)cc1 | – | – | – | > 10 µM | – | –
– | 16.7 µM | – | 0.00421 µM | – | – | CNC(=O)c1cc(Oc2ccc(NC(=O)Nc3ccc(Cl)c(C(F)(F)F)c3)cc2)ccn1 [SORAFENIB TOSYLATE] | 5.46 µM | – | > 10 µM | – | – | –
